Measured values as given in ChEMBL document CHEMBL1138555, “N-acylated and N,N'-diacylated imidazolidine-2-thione derivatives and N,N'-diacylated tetrahydropyrimidine-2(1H)-thione analogues: synthesis and antiproliferative activity” (Eur J Med Chem, 2009).

Experiments:
[1] = test system: MT4; assay: Antiproliferative activity against human MT4 cells assessed as reduction of growth by MTT assay; assay type: functional, cell-based
Outline: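 MT-4 lymphoblastoid T cells (ATCC) in RPMI 1640 with 10% FCS, penicillin/streptomycin, checked for mycoplasma. 1 × 10⁴ mock-infected cells per well with serial dilutions from a 100 mM DMSO stock. Incubated 4 days at 37 °C, viable cells counted by MTT. IC50 versus untreated controls by linear regression. Mean of three separate experiments.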

[2] = test system: HL-60(TB); assay: Growth inhibition of human HL-60(TB) cells after 48 hrs by sulforhodamine B assay; assay type: functional; conditions: HL-60, 48 h
Outline: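 NCI 60-cell-line screen protocol: cells exposed to compound at five 10-fold dilutions from 10^-4 to 10^-8 M for the last 48 h of a 72 h incubation. Sulforhodamine B protein assay estimated viability/growth. GI50 (50% growth inhibition) derived; where not reached or exceeded, reported as greater or less than the highest or lowest concentration tested.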

[3] = test system: HOP-92; assay: Growth inhibition of human HOP92 cells after 48 hrs by sulforhodamine B assay; assay type: functional; conditions: HOP-92, 48 h
Outline: (§1)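 NCI screen panel. Five 10-fold concentrations from 10^-4 to 10^-8 M. Exposure for the last 48 h of a 72 h incubation. Growth estimated by sulforhodamine B protein assay. GI50 is the concentration giving 50% growth inhibition. Where that level was not reached or was exceeded, the value is given as above or below the highest or lowest concentration tested.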

[4] = test system: NCI-H23; assay: Growth inhibition of human NCI-H23 cells after 48 hrs by sulforhodamine B assay; assay type: functional; conditions: NCI-H23, 48 h; outline: as §1
[5] = test system: NCI-H322M; assay: Growth inhibition of human NCI-H322M cells after 48 hrs by sulforhodamine B assay; assay type: functional; outline: as §1
[6] = test system: NCI-H460; assay: Growth inhibition of human NCI-H460 cells after 48 hrs by sulforhodamine B assay; assay type: functional; conditions: NCI-H460, 48 h; outline: as §1
[7] = test system: NCI-H522; assay: Growth inhibition of human NCI-H522 cells after 48 hrs by sulforhodamine B assay; assay type: functional; conditions: NCI-H522, 48 h; outline: as §1
[8] = test system: HCC 2998; assay: Growth inhibition of human HCC2998 cells after 48 hrs by sulforhodamine B assay; assay type: functional; conditions: HCC 2998, 48 h; outline: as §1
[9] = test system: HCT-116; assay: Growth inhibition of human HCT116 cells after 48 hrs by sulforhodamine B assay; assay type: functional; conditions: HCT-116, 48 h; outline: as §1
[10] = test system: HCT-15; assay: Growth inhibition of human HCT15 cells after 48 hrs by sulforhodamine B assay; assay type: functional; conditions: HCT-15, 48 h; outline: as §1
[11] = test system: HT-29; assay: Growth inhibition of human HT-29 cells after 48 hrs by sulforhodamine B assay; assay type: functional; conditions: HT-29, 48 h; outline: as §1
[12] = test system: KM12; assay: Growth inhibition of human KM12 cells after 48 hrs by sulforhodamine B assay; assay type: functional; conditions: KM12, 48 h; outline: as §1
[13] = test system: SW-620; assay: Growth inhibition of human SW620 cells after 48 hrs by sulforhodamine B assay; assay type: functional; conditions: SW-620, 48 h
Outline: (§2)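 NCI in vitro panel screen. Compounds tested at five 10-fold dilutions, 10^-4 to 10^-8 M. Cells in 96-well plates were exposed for the last 48 h of a 72 h incubation. Viability/growth was read by sulforhodamine B protein assay. GI50 is the concentration giving 50% growth inhibition. Values beyond the tested range are reported as greater or less than the maximum or minimum concentration.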

[14] = test system: SF-268; assay: Growth inhibition of human SF268 cells after 48 hrs by sulforhodamine B assay; assay type: functional; conditions: SF-268, 48 h; outline: as §1
[15] = test system: SF-295; assay: Growth inhibition of human SF295 cells after 48 hrs by sulforhodamine B assay; assay type: functional; conditions: SF-295, 48 h; outline: as §1
[16] = test system: SF-539; assay: Growth inhibition of human SF539 cells after 48 hrs by sulforhodamine B assay; assay type: functional; conditions: SF-539, 48 h; outline: as §1
[17] = test system: U-251; assay: Growth inhibition of human U251 cells after 48 hrs by sulforhodamine B assay; assay type: functional; conditions: U-251, 48 h; outline: as §2
[18] = test system: LOX IMVI; assay: Growth inhibition of human LOXIMVI cells after 48 hrs by sulforhodamine B assay; assay type: functional; outline: as §1
[19] = test system: Malme-3M; assay: Growth inhibition of human MALME-3M cells after 48 hrs by sulforhodamine B assay; assay type: functional; outline: as §1
[20] = test system: M14; assay: Growth inhibition of human M14 cells after 48 hrs by sulforhodamine B assay; assay type: functional; conditions: M14, 48 h; outline: as §1
[21] = test system: SK-MEL-2; assay: Growth inhibition of human SK-MEL-2 cells after 48 hrs by sulforhodamine B assay; assay type: functional; conditions: SK-MEL-2, 48 h; outline: as §1
[22] = test system: SK-MEL-28; assay: Growth inhibition of human SK-MEL-28 cells after 48 hrs by sulforhodamine B assay; assay type: functional; conditions: SK-MEL-28, 48 h; outline: as §1
[23] = test system: UACC-62; assay: Growth inhibition of human UACC62 cells after 48 hrs by sulforhodamine B assay; assay type: functional; conditions: UACC-62, 48 h; outline: as §2
[24] = test system: IGROV-1; assay: Growth inhibition of human IGROV1 cells after 48 hrs by sulforhodamine B assay; assay type: functional; conditions: IGROV-1, 48 h; outline: as §1
[25] = test system: OVCAR-3; assay: Growth inhibition of human OVCAR-3 cells after 48 hrs by sulforhodamine B assay; assay type: functional; conditions: OVCAR-3, 48 h; outline: as §1
[26] = test system: OVCAR-4; assay: Growth inhibition of human OVCAR4 cells after 48 hrs by sulforhodamine B assay; assay type: functional; conditions: OVCAR-4, 48 h; outline: as §1
[27] = test system: OVCAR-5; assay: Growth inhibition of human OVCAR5 cells after 48 hrs by sulforhodamine B assay; assay type: functional; conditions: OVCAR-5, 48 h; outline: as §1
[28] = test system: SK-OV-3; assay: Growth inhibition of human SKOV3 cells after 48 hrs by sulforhodamine B assay; assay type: functional; conditions: SK-OV-3, 48 h; outline: as §1
[29] = test system: 786-0; assay: Growth inhibition of human 786-0 cells after 48 hrs by sulforhodamine B assay; assay type: functional; conditions: 786-0, 48 h; outline: as §1
[30] = test system: CAKI-1; assay: Growth inhibition of human Caki1 cells after 48 hrs by sulforhodamine B assay; assay type: functional; conditions: CAKI-1, 48 h; outline: as §1
[31] = test system: RXF 393; assay: Growth inhibition of human RXF393 cells after 48 hrs by sulforhodamine B assay; assay type: functional; conditions: RXF 393, 48 h; outline: as §1
[32] = test system: SN12C; assay: Growth inhibition of human SN12C cells after 48 hrs by sulforhodamine B assay; assay type: functional; outline: as §2
[33] = test system: TK-10; assay: Growth inhibition of human TK10 cells after 48 hrs by sulforhodamine B assay; assay type: functional; conditions: TK-10, 48 h; outline: as §2
[34] = test system: PC-3; assay: Growth inhibition of human PC3 cells after 48 hrs by sulforhodamine B assay; assay type: functional; conditions: PC-3, 48 h; outline: as §1
[35] = test system: DU-145; assay: Growth inhibition of human DU145 cells after 48 hrs by sulforhodamine B assay; assay type: functional; conditions: DU-145, 48 h; outline: as §1
[36] = test system: MCF7; assay: Growth inhibition of human MCF7 cells after 48 hrs by sulforhodamine B assay; assay type: functional; conditions: MCF7, 48 h; outline: as §1
[37] = test system: MDA-MB-231; assay: Growth inhibition of human MDA-MB-231 cells after 48 hrs by sulforhodamine B assay; assay type: functional; conditions: MDA-MB-231, 48 h; outline: as §1
[38] = test system: MDA-MB-435; assay: Growth inhibition of human MDA-MB-435 cells after 48 hrs by sulforhodamine B assay; assay type: functional; conditions: MDA-MB-435, 48 h; outline: as §1
[39] = test system: BT-549; assay: Growth inhibition of human BT549 cells after 48 hrs by sulforhodamine B assay; assay type: functional; conditions: BT-549, 48 h; outline: as §1
[40] = test system: UO-31; assay: Growth inhibition of human UO31 cells after 48 hrs by sulforhodamine B assay; assay type: functional; conditions: UO-31, 48 h; outline: as §2

Row | Compound | IC50 [1] | GI50 [2] | GI50 [3] | GI50 [4] | GI50 [5] | GI50 [6] | GI50 [7] | GI50 [8] | GI50 [9] | GI50 [10] | GI50 [11] | GI50 [12] | GI50 [13] | GI50 [14] | GI50 [15] | GI50 [16] | GI50 [17] | GI50 [18] | GI50 [19] | GI50 [20] | other results
1 | O=C(c1ccc(Cl)cc1Cl)N1CCN(C(=O)c2ccc(Cl)cc2Cl)C1=S | 39 µM | 16.6 µM | 7.8 µM | 19.8 µM | 18.1 µM | 35.4 µM | 18.2 µM | 22 µM | 23.5 µM | 22.1 µM | 20.4 µM | 15.3 µM | 28.2 µM | 24.5 µM | 22.9 µM | 27.2 µM | 17.8 µM | 17.1 µM | 25.4 µM | 16.3 µM | GI50 [21]: 18.4 µM; GI50 [22]: 18.4 µM; GI50 [23]: 17.3 µM; GI50 [24]: 21 µM; GI50 [25]: 19.7 µM; GI50 [26]: 25.8 µM; GI50 [27]: 21.6 µM; GI50 [28]: 22.8 µM; GI50 [29]: 18.6 µM; GI50 [30]: 22.1 µM; GI50 [31]: 18.5 µM; GI50 [32]: 18.1 µM; GI50 [33]: 36.3 µM; GI50 [34]: 22.7 µM; GI50 [35]: 30.6 µM; GI50 [36]: 18.3 µM; GI50 [37]: 19.1 µM; GI50 [38]: 16.4 µM; GI50 [39]: 21.1 µM
2 | O=C(c1ccc(Cl)c(Cl)c1)N1CCN(C(=O)c2ccc(Cl)c(Cl)c2)C1=S | 4.6 µM | 12.7 µM | 20 µM | 22 µM | 19.8 µM | 22 µM | 6.1 µM | 19.9 µM | 18.1 µM | 19.6 µM | 24.2 µM | 16.1 µM | 21.3 µM | 16.8 µM | 18.5 µM | 15.1 µM | 16.4 µM | 7.6 µM | 14.9 µM | 19.6 µM | GI50 [21]: 18.4 µM; GI50 [22]: 30.6 µM; GI50 [23]: 18.1 µM; GI50 [24]: 19.7 µM; GI50 [25]: 17.1 µM; GI50 [26]: 16.8 µM; GI50 [27]: 24.3 µM; GI50 [28]: 18.2 µM; GI50 [29]: 7.2 µM; GI50 [30]: 14 µM; GI50 [31]: 17.8 µM; GI50 [32]: 18.3 µM; GI50 [33]: 18.5 µM; GI50 [34]: 16.7 µM; GI50 [35]: 14.7 µM; GI50 [36]: 5.6 µM; GI50 [37]: 18.8 µM; GI50 [38]: 15.4 µM; GI50 [39]: 23.6 µM
3 | COc1cc(C(=O)N2CCN(C=O)C2=S)cc(OC)c1OC | 13 µM | 23.4 µM | 9.3 µM | 25.9 µM | 24.8 µM | 34 µM | 5.8 µM | 19.8 µM | 35.6 µM | 25.6 µM | 26.7 µM | 14.4 µM | 26.8 µM | 21.4 µM | 29.3 µM | 21.3 µM | 16.4 µM | 16.4 µM | 24.3 µM | 20.6 µM | GI50 [21]: 19.9 µM; GI50 [22]: 29.5 µM; GI50 [23]: 15.8 µM; GI50 [24]: 21.9 µM; GI50 [25]: 16.9 µM; GI50 [26]: 24.1 µM; GI50 [27]: 48.5 µM; GI50 [28]: 21.9 µM; GI50 [29]: 12.7 µM; GI50 [30]: 13.6 µM; GI50 [31]: 16.1 µM; GI50 [32]: 20.2 µM; GI50 [33]: 17.1 µM; GI50 [40]: 0.07 µM; GI50 [34]: 22.2 µM; GI50 [35]: 19.6 µM; GI50 [36]: 5.5 µM; GI50 [37]: 21.5 µM; GI50 [38]: 15.5 µM; GI50 [39]: 25 µM
